Test [1] relates to Trypanosoma brucei rhodesiense. Nature of the test: Trypanocidal activity against Trypanosoma brucei rhodesiense STIB 900 bloodstream form after 72 hrs by resazurin assay. Type of test: functional, organism-based. Particulars: STIB 900, 72 h; call rule not given here. An outline of the steps: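 T. b. rhodesiense STIB 900 bloodstream forms in MEM with 2-mercaptoethanol and 15% heat-inactivated horse serum, with serial drug dilutions. Incubated 72 h at 37°C in 5% CO2. Resazurin added for 2–4 h more, fluorescence read at ex 536/em 588 nm. IC50 from sigmoidal curve. Duplicate, with an independent repeat for actives.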
(In general: The colour change of resazurin is a common sign of viable cells or microbes.)

Test [2] deals with Leishmania amazonensis. Nature of the test: Inhibition of sterol biosynthesis in Leishmania mexicana amazonensis promastigotes assessed as reduction in exogenous cholesterol level at 1 uM after 96 hrs by gas-liquid chromatography. Type of test: functional. Also on record: scale not given: the % may be the effect or the level left. An outline of the steps: (§1)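 L. mexicana promastigotes exposed to compound for 96 h. Total lipids extracted and neutral sterols separated from polar lipids by silicic acid column chromatography. Sterols analysed by TLC and by quantitative capillary gas-liquid chromatography with mass spectrometry. Composition expressed as mass % of free sterols, compared with untreated control.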

The test system of test [3] is Leishmania amazonensis. Nature of the test: Inhibition of sterol biosynthesis in Leishmania mexicana amazonensis promastigotes assessed as reduction in endogenous cholesta-7,24-dien-3beta-ol level at 3 uM after 96 hrs by gas-liquid chromatography. Type of test: functional. Also on record: scale not given: the % may be the effect or the level left. An outline of the steps:
as §1

Test [4] has as its system Leishmania amazonensis. Kind of test: Antileishmanial activity against Leishmania mexicana amazonensis promastigotes by trypan blue exclusion method. Type of test: functional, organism-based. An outline of the steps: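 L. mexicana amazonensis promastigotes cultured in liver infusion-tryptose medium with lactalbumin and 10% FCS at 26°C, unagitated. Cultures started at 2 × 10⁶ cells/ml and drug added at 0.5–1 × 10⁷ cells/ml. Density counted by electronic particle counter and hemocytometer. Viability by trypan blue exclusion. Triplicate growth experiments.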

Test [5] concerns Leishmania amazonensis. Kind of test: Inhibition of sterol biosynthesis in Leishmania mexicana amazonensis promastigotes assessed as reduction in endogenous cholesta-5,7,24-trien-3beta-ol level at 1 uM after 96 hrs by gas-liquid chromatography. The format is functional. Also on record: scale not given: the % may be the effect or the level left. An outline of the steps:
as §1

In test [6] the target is T1, Farnesyltransferase, putative (Leishmania major, UniProt Q4Q5W4).
T1 sequence (Q4Q5W4 whole entry): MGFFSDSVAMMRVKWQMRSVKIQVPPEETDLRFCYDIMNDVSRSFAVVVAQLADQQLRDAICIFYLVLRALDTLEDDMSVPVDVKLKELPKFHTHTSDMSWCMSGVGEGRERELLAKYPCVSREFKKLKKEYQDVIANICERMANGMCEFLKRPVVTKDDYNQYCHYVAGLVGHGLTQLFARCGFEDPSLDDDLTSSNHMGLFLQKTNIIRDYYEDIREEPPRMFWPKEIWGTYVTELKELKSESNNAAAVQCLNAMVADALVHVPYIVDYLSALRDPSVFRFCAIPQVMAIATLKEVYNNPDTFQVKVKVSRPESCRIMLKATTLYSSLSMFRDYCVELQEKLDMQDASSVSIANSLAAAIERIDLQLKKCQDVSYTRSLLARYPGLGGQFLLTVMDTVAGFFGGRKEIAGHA
Kind of test: Inhibition of Leishmania major recombinant squalene synthase expressed in Escherichia coli by liquid scintillation counter. A digest of the protocol: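 Soluble E. coli extract expressing L. major SQS truncated by 16 N-terminal and 40 C-terminal residues. Buffer: 50 mM phosphate pH 7.4, 20 mM MgCl2, 5 mM CHAPS, 1% Tween 80, 10 mM DTT, BSA, 0.25 mM NADPH, and a glucose-6-phosphate/G6PDH regenerating system. Substrate 0.5 μM radiolabelled farnesyl pyrophosphate. Squalene band counted by scintillation. IC50 from hyperbolic plot of five concentrations in duplicate, usually run twice.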

The subject of the next test is Leishmania donovani. Nature of the test: Antileishmanial activity against Leishmania donovani MHOM/ET/67/L82 axenic amastigotes after 72 hrs by resazurin assay. The format is functional, organism-based. Conditions: MHOM/ET/67/L82, 72 h. A digest of the protocol: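 L. donovani MHOM/ET/67/L82 amastigotes grown axenically at 37°C in synthetic minimal medium at pH 5.4 with 10% heat-inactivated FBS under 5% CO2. 1 × 10⁵ amastigotes per well with seven threefold dilutions, 30 to 0.041 μg/ml. After 72 h, resazurin added for 2–4 h more. Fluorescence read at ex 536/em 588 nm. IC50 taken from sigmoidal curve. Run in duplicate, with an independent repeat for actives.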

In the next test the test system is L6. Nature of the test: Cytotoxicity against rat L6 cells after 72 hrs by resazurin assay. Type of test: cell-based. Particulars: L6, 72 h. An outline of the steps:
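L-6 cells seeded at 4 × 10⁴ cells/ml in RPMI 1640 with 10% FBS and 2 mM L-glutamine. After 24 h, medium replaced with serial drug dilution and incubated for 72 h at 37°C in 5% CO2. Resazurin added for 2–4 h, fluorescence read at ex 536/em 588 nm. IC50 from sigmoidal curve. Duplicate, with an independent repeat for actives.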

Test [7] relates to Leishmania amazonensis. Nature of the test: Inhibition of sterol biosynthesis in Leishmania mexicana amazonensis promastigotes assessed as reduction in endogenous cholesta-5,7,24-trien-3beta-ol level at 3 uM after 96 hrs by gas-liquid chromatography. Type of test: functional. Details: scale not given: the % may be the effect or the level left. A digest of the protocol: as §1

The subject of test [8] is Leishmania amazonensis. Nature of the test: Inhibition of sterol biosynthesis in Leishmania mexicana amazonensis promastigotes assessed as reduction in exogenous cholesterol level at 3 uM after 96 hrs by gas-liquid chromatography. Also on record: scale not given: the % may be the effect or the level left. The format is functional. An outline of the steps: as §1
Test [9] has as its system Leishmania amazonensis. Nature of the test: Inhibition of sterol biosynthesis in Leishmania mexicana amazonensis promastigotes assessed as reduction in endogenous 5-dehydro episterol level at 1 uM after 96 hrs by gas-liquid chromatography. Also on record: scale not given: the % may be the effect or the level left. Type of test: functional. A digest of the protocol: as §1

Test [10] concerns Leishmania amazonensis. Nature of the test: Inhibition of sterol biosynthesis in Leishmania mexicana amazonensis promastigotes assessed as reduction in endogenous episterol level at 1 uM after 96 hrs by gas-liquid chromatography. Type of test: functional. Also on record: scale not given: the % may be the effect or the level left. A digest of the protocol: as §1
The next test has as its system Trypanosoma cruzi. Kind of test: Antitrypanosomal activity against trypomastigotes of Trypanosoma cruzi Tulahuen C2C4 containing lacZ gene in rat L6 cells after 4 days by chlorophenol red-beta-D-galactopyranoside/Nonidet assay. The format is functional, organism-based. Particulars: Tulahuen C2C4, L6, 96 h. An outline of the steps:
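L-6 rat myoblasts seeded at 2,000 cells/well in RPMI 1640 with 10% FBS and 2 mM L-glutamine. After 24 h, 5,000 T. cruzi Tulahuen C2C4 lacZ trypomastigotes added with serial drug dilution. Incubated at 37°C in 5% CO2 for 4 days. CPRG/Nonidet substrate added and colour read at 540 nm after 2–4 h. IC50 from sigmoidal curve. Duplicate determinations.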

The next test has as its system Plasmodium falciparum. Nature of the test: Antiplasmodial activity after 48 hrs against chloroquine and pyrimethamine-resistant Plasmodium falciparum K1 in human erythrocytes by [3H]hypoxanthine uptake. Type of test: functional, organism-based. A digest of the protocol: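 P. falciparum K1 in human red cells in RPMI 1640 with 5% Albumax, exposed to serial drug dilutions. Incubated 48 h at 37°C under reduced oxygen, then 0.5 μCi [³H]hypoxanthine per well for 24 h more. Cells harvested onto glass-fibre filters and counted by scintillation. Result expressed as % of untreated control, with IC50 from sigmoidal curve. Duplicate, plus an independent repeat for actives.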

Test [11] has as its system Leishmania amazonensis. Nature of the test: Inhibition of sterol biosynthesis in Leishmania mexicana amazonensis promastigotes assessed as reduction in endogenous episterol level at 3 uM after 96 hrs by gas-liquid chromatography. Type of test: functional. Details: scale not given: the % may be the effect or the level left. A digest of the protocol:
as §1

Test [12] has as its system Leishmania amazonensis. Kind of test: Inhibition of sterol biosynthesis in Leishmania mexicana amazonensis promastigotes assessed as reduction in endogenous 5-dehydro episterol level at 3 uM after 96 hrs by gas-liquid chromatography. The format is functional. Also on record: scale not given: the % may be the effect or the level left. A digest of the protocol:
as §1

A further test has as its target T2, Squalene synthase (Homo sapiens, UniProt P37268).
T2 sequence (P37268 whole entry): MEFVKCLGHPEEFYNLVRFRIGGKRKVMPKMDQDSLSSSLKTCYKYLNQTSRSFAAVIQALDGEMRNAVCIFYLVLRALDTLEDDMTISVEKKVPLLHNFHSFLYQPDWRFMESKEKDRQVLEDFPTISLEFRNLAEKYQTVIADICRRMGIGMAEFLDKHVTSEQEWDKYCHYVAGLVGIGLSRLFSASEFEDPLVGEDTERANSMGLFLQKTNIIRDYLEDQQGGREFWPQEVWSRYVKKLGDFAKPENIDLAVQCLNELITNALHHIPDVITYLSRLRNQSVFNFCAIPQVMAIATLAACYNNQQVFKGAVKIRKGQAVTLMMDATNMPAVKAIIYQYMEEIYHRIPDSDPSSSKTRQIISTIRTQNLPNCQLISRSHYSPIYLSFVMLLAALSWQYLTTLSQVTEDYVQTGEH
Kind of test: Inhibition of human recombinant squalene synthase expressed in Escherichia coli BL21(DE3 pLysS) up to 1 uM by liquid scintillation counter. An outline of the steps:
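Human SQS in extracts of E. coli BL21(DE3 pLysS) carrying pHSS16, assayed under the same conditions as the L. major enzyme. Buffer: phosphate pH 7.4, MgCl2, CHAPS, Tween 80, DTT, BSA, and NADPH with a regenerating system. Substrate 0.5 μM radiolabelled farnesyl pyrophosphate. Squalene band radioactivity counted by scintillation.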

For test [13], the system named is Leishmania amazonensis. Kind of test: Inhibition of sterol biosynthesis in Leishmania mexicana amazonensis promastigotes assessed as reduction in endogenous 5-dehydro episterol level at 0.3 uM after 96 hrs by gas-liquid chromatography. Details: scale not given: the % may be the effect or the level left. Type of test: functional. A digest of the protocol:
(§2)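 Promastigotes grown in liver infusion-tryptose medium with lactalbumin and 10% fetal calf serum at 26°C, static; drug added at 0.5 × 10⁷ to 1 × 10⁷ cells/ml and cells exposed for 96 h. Total lipids extracted; neutral lipids separated from polar lipids by silicic acid column chromatography; free sterols quantified by capillary gas-liquid chromatography and mass spectrometry as mass % of total sterols.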

Test [14] relates to Leishmania amazonensis. Nature of the test: Inhibition of sterol biosynthesis in Leishmania mexicana amazonensis promastigotes assessed as reduction in exogenous cholesterol level at 0.3 uM after 96 hrs by gas-liquid chromatography. The format is functional. Also on record: scale not given: the % may be the effect or the level left. A digest of the protocol:
as §2

Test [15] relates to Leishmania amazonensis. Kind of test: Inhibition of sterol biosynthesis in Leishmania mexicana amazonensis promastigotes assessed as reduction in endogenous 5-dehydro episterol level at 0.1 uM after 96 hrs by gas-liquid chromatography. The format is functional. Also on record: scale not given: the % may be the effect or the level left. A digest of the protocol: as §1
Test [16] deals with Leishmania amazonensis. Kind of test: Inhibition of sterol biosynthesis in Leishmania mexicana amazonensis promastigotes assessed as reduction in endogenous episterol level at 0.1 uM after 96 hrs by gas-liquid chromatography. Type of test: functional. Also on record: scale not given: the % may be the effect or the level left. A digest of the protocol:
as §1

Test [17] has as its system Leishmania amazonensis. Kind of test: Inhibition of sterol biosynthesis in Leishmania mexicana amazonensis promastigotes assessed as reduction in endogenous episterol level at 0.3 uM after 96 hrs by gas-liquid chromatography. The format is functional. Details: scale not given: the % may be the effect or the level left. An outline of the steps:
as §2

Test [18] deals with Leishmania amazonensis. Kind of test: Inhibition of sterol biosynthesis in Leishmania mexicana amazonensis promastigotes assessed as reduction in exogenous cholesterol level at 0.1 uM after 96 hrs by gas-liquid chromatography. Type of test: functional. Also on record: scale not given: the % may be the effect or the level left. An outline of the steps: as §1

≈ marks a conversion by molar mass, not a printed value.

For `CC(C)(C)[Si](C)(C)Oc1ccc(C2=CN3CCC2CC3)cc1`, the 50% inhibitory concentration (IC50) in [1] is 2.1 µM; in test [6], more than 1 µM; in the test with Leishmania donovani, 31.1 µM; in the test with L6, 23.8 µM; with Trypanosoma cruzi, 16.3 µM; in the test with Plasmodium falciparum, 4.1 µM. For the same molecule, the Activity in the test with Leishmania amazonensis [2] is on record as 29.2%; in the test on Leishmania amazonensis [3], 4.8%; in the test with Leishmania amazonensis [5], 9%; with Leishmania amazonensis [7], 10.7%; with Leishmania amazonensis [8], 55.4%; with Leishmania amazonensis [9], 54.7%. For the same molecule, the Activity was 7.1% in the test with Leishmania amazonensis [10], 7.9% with Leishmania amazonensis [11] and 21.2% in the test on Leishmania amazonensis [12]. This molecule also came in with an MIC against Leishmania amazonensis [4] of 3 µM (≈ 0.947 µg/mL).
For the molecule `c1ccc(-c2ccc(CC3CN4CCC3CC4)cc2)cc1` (configuration not stated), the half-inhibitory concentration (IC50) in test [1] was 0.7 µM; in [6], more than 1 µM; in the test with Leishmania donovani it was more than 108 µM; in the test with L6 it was 20.5 µM; in the test with Trypanosoma cruzi, 4.7 µM; in the test with Plasmodium falciparum, 2.8 µM. Moreover, at Squalene synthase, the IC50 result is given as “Not Active”. The Activity in the test on Leishmania amazonensis [2] was 51.1%; in the test with Leishmania amazonensis [5], 10.4%; in the test with Leishmania amazonensis [9], 30.3%; with Leishmania amazonensis [10], 8.2%. In the test on Leishmania amazonensis [4], this molecule showed an MIC of 1 µM (≈ 0.277 µg/mL).
Regarding `C(=C1/CN2CCC1CC2)/c1ccc(-c2ccccc2)cc1`, the Activity is reported as 18.1% with Leishmania amazonensis [13]; 36.7% in the test with Leishmania amazonensis [14]; 26.4% in the test with Leishmania amazonensis [15]; 42.2% with Leishmania amazonensis [16]; 33.3% with Leishmania amazonensis [17]; 31.4% in the test with Leishmania amazonensis [18]. Besides, the IC50 is 0.7 µM in test [1]; more than 1 µM in test [6]; 41.3 µM in the test with Leishmania donovani; 13.4 µM in the test with L6; 1.8 µM in the test with Trypanosoma cruzi; 3.1 µM in the test on Plasmodium falciparum. Besides, the IC50 entry at Squalene synthase is “Not Active”. The molecule also displayed an MIC against Leishmania amazonensis [4] of 0.3 µM (≈ 0.0826 µg/mL).

For orientation: IC50 means the midpoint of a concentration-inhibition curve. What is called MIC is the least concentration at which growth counts as inhibited.

Values taken from ChEMBL document CHEMBL1137637, “Quinuclidine derivatives as potential antiparasitics” (Antimicrob Agents Chemother, 2007).
